This note sets out measurements from PMC9305408 (Chemmedchem, 2022).

What all share (assay type): cell-based
The test system of test [1] is Aspergillus niger. Description: MIC, broth microdilution. Particulars: 48 h, read-out: minimum inhibitory concentration (MIC). The essentials: (§1)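 Twofold serial dilutions of test compound in Mueller-Hinton broth were run across 12 wells, starting from 10 mg/mL in the first well. Fungal suspension was added at about 10⁶ CFU/mL final, then plates were incubated at 28 °C for 48 h. Resazurin was added for 2 h at 37 °C, with blue-to-pink reduction scored as growth. MIC was determined in triplicate.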

For test [2], the system named is Staphylococcus aureus ATCC 29213. The experiment in a line: MIC, broth microdilution. The conditions noted are these: ATCC29213, 24 h, read-out: minimum inhibitory concentration (MIC). The essentials:
(§2)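 Run by broth microdilution in Mueller-Hinton broth. A 10 mg/mL test sample was added to the first well and serially diluted 1:2 across 12 wells. Bacteria were added to about 10⁶ CFU/mL final, and plates were incubated at 37 °C for 24 h. Resazurin was then added for 2 h at 37 °C, and reduction from blue to pink scored growth. MIC was determined in triplicate.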
On the technique in general: Dilution methods test growth across graded concentrations, often in twofold steps.

In test [3] the test system is Bacillus subtilis ATCC 3366. The experiment in a line: MIC, broth microdilution. The conditions noted are these: ATCC3366, 24 h, read-out: minimum inhibitory concentration (MIC). The essentials: as §2
Test [4] concerns Pseudomonas aeruginosa ATCC 27853. The experiment in a line: MIC, broth microdilution. The conditions noted are these: ATCC27853, 24 h, read-out: minimum inhibitory concentration (MIC). In short, it runs like this: as §2
Test [5] concerns Escherichia coli ATCC 25922. Description: MIC, broth microdilution. Particulars: ATCC25922, 24 h, read-out: minimum inhibitory concentration (MIC). In short, it runs like this:
as §2

In test [6] the test system is Candida albicans. Description: MIC, broth microdilution. The conditions noted are these: 48 h, read-out: minimum inhibitory concentration (MIC). In short, it runs like this: as §1
In test [7] the test system is Candida albicans. The experiment in a line: Agar disc diffusion. Particulars: 6 mm discs, 6 μl of 10 mg/mL.
For test [8], the system named is Aspergillus niger. Description: Agar disc diffusion. The conditions noted are these: 6 mm discs, 6 μl of 10 mg/mL. (In general: In agar diffusion tests the substance spreads into inoculated agar from a disc or well.)
Test [9] deals with Bacillus subtilis ATCC 3366. The experiment in a line: Agar disc diffusion. Particulars: ATCC3366, read-out: diameter of the inhibition zone. The essentials:
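Agar plates (30 ml medium) were each spread with 100 μl fresh culture of one organism. Sterile 6 mm paper discs were loaded with 6 μl of 10 mg/mL test sample. Plates were sealed against evaporation and incubated at 37 °C for 24 h. Inhibition zone diameter was measured in mm, averaged over three independent determinations.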

Each structure is given as a SMILES string. In brackets after ≈: the same amount, converted by molar mass.

As for `C#CCn1c(=O)cc(C(=O)N[C@@H](C)C(=O)OC)c2ccccc21` [Compound 2 a, Methyl (S)‐2‐[2‐oxo‐1‐(prop‐2‐yn‐1‐yl)‐1,2‐dihydroquinoline‐4‐carbox amido]propanoate], the MIC in test [1] was 10000 µg/mL (≈ 32000 µM); in [2] it was 2500 µg/mL (≈ 8000 µM); in test [3], 5000 µg/mL (≈ 16000 µM); in [4], 620 µg/mL (≈ 1990 µM); in test [5] it was 620 µg/mL (≈ 1990 µM).
With `C#CCn1c(=O)cc(C(=O)N[C@@H](C)C(=O)OC)c2cc(Br)ccc21` [Compound 2 b, Methyl (S)‐6‐bromo‐2‐[2‐oxo‐1‐(prop‐2‐yn‐1‐yl)‐1,2‐dihydroquinoline‐4‐carboxamido]propanoate], the MIC in [6] stood at 10000 µg/mL (≈ 25600 µM); in test [2], 2500 µg/mL (≈ 6390 µM); in [3], 2500 µg/mL (≈ 6390 µM); in [4], 2500 µg/mL (≈ 6390 µM); in test [5], 620 µg/mL (≈ 1580 µM).
For the molecule `CCCCCn1cc(Cn2c(=O)cc(C(=O)N[C@@H](C)C(=O)OC)c3ccccc32)nn1` [Compound 3a1, Methyl (S)‐2‐{2‐oxo‐1‐[(1‐pentyl‐1H‐1,2,3‐triazol‐4‐yl)methyl]‐1,2‐dihydroquinoline‐4‐carboxamido}propanoate], the “diameter of the inhibition zone” value in test [7] and in test [8] was “did not show any antifungal activity” in each case. The MIC in test [2] was 1250 µg/mL (≈ 2940 µM); in test [3], 310 µg/mL (≈ 729 µM); in [4] it was 2500 µg/mL (≈ 5880 µM); in [5], 78 µg/mL (≈ 183 µM).
In the case of `COC(=O)[C@H](C)NC(=O)c1cc(=O)n(Cc2cn(Cc3ccccc3)nn2)c2ccccc12` [Compound 3a2, Methyl (S)‐2‐{2‐oxo‐1‐[(1‐benzyl‐1H‐1,2,3‐triazol‐4‐yl)methyl]‐1,2‐dihydroquinoline‐4‐carboxamido}propanoate], the MIC in test [6] was found to be 10000 µg/mL (≈ 22400 µM); in test [2], 2500 µg/mL (≈ 5610 µM); in [3] it was 2500 µg/mL (≈ 5610 µM); in [4], 2500 µg/mL (≈ 5610 µM); in test [5] it was 310 µg/mL (≈ 696 µM).
Turning to `COC(=O)[C@H](C)NC(=O)c1cc(=O)n(Cc2cn(Cc3ccccc3C)nn2)c2ccccc12` [Compound 3a3, Methyl (S)‐2‐{2‐oxo‐1‐[(1‐(2‐methylbenzyl)‐1H‐1,2,3‐triazol‐4‐yl)methyl]‐1,2‐dihydroquinoline‐4‐carboxamido}propanoate], the MIC in test [6] was determined as 10000 µg/mL (≈ 21800 µM); in [2], 1250 µg/mL (≈ 2720 µM); in test [3] it was 2500 µg/mL (≈ 5440 µM); in test [4] it was 1250 µg/mL (≈ 2720 µM); in [5], 39 µg/mL (≈ 84.9 µM).
As a reminder, the zone of inhibition is the extent of the growth-free halo in a diffusion test. As to `COC(=O)[C@H](C)NC(=O)c1cc(=O)n(Cc2cn(Cc3ccccc3Br)nn2)c2ccccc12` [Compound 3a4, Methyl (S)‐2‐{2‐oxo‐1‐[(1‐(2‐bromobenzyl)‐1H‐1,2,3‐triazol‐4‐yl)methyl]‐1,2‐dihydroquinoline‐4‐carboxamido}propanoate], the zone of inhibition at 10000 µg/mL in test [9] was 18 mm. Moreover, the “diameter of the inhibition zone” value in test [7] and in [8] was “did not show any antifungal activity” in each case. Further, the MIC is 310 µg/mL (≈ 591 µM) in test [2], 78 µg/mL (≈ 149 µM) in [3], 2500 µg/mL (≈ 4770 µM) in test [4] and 2500 µg/mL (≈ 4770 µM) in test [5].
With `COC(=O)C(NC(=O)c1ccccc1)n1cc(Cn2c(=O)cc(C(=O)N[C@@H](C)C(=O)OC)c3ccccc32)nn1` (stereo partly drawn) [Compound 3a5, Methyl (S)‐2‐{2‐oxo‐1‐[(1‐(1‐benzamido‐2‐methoxy‐2‐oxoethyl)‐1H‐1,2,3‐triazol‐4‐yl)methyl]‐1,2‐dihydroquinoline‐4‐carboxamido}propanoate], the MIC in test [6] stood at 5000 µg/mL (≈ 9150 µM); in [1], 10000 µg/mL (≈ 18300 µM); in test [2], 39 µg/mL (≈ 71.4 µM); in [3] it was 310 µg/mL (≈ 567 µM); in [4] it was 78 µg/mL (≈ 143 µM); in test [5] it was 19.5 µg/mL (≈ 35.7 µM).
For the molecule `COC(=O)[C@H](C)NC(=O)c1cc(=O)n(Cc2cn(Cc3ccccc3C)nn2)c2ccc(Br)cc12` [Compound 3b3, Methyl (S)‐6‐bromo‐2‐{2‐oxo‐1‐[(1‐(2‐methylbenzyl)‐1H‐1,2,3‐triazol‐4‐yl)methyl]‐1,2‐dihydroquinoline‐4‐carboxamido}propanoate], the “diameter of the inhibition zone” value in test [7] and in test [8] was “did not show any antifungal activity” each time. Further, the MIC in [2] is 2500 µg/mL (≈ 4640 µM); in test [3], 310 µg/mL (≈ 576 µM); in test [4] it was 620 µg/mL (≈ 1150 µM); in [5], 620 µg/mL (≈ 1150 µM).
Take `COC(=O)[C@H](C)NC(=O)c1cc(=O)n(Cc2cn(Cc3ccccc3Br)nn2)c2ccc(Br)cc12` [Compound 3b4, Methyl (S)‐6‐bromo‐2‐{2‐oxo‐1‐[(1‐(2‐bromobenzyl)‐1H‐1,2,3‐triazol‐4‐yl)methyl]‐1,2‐dihydroquinoline‐4‐carboxamido}propanoate]: the “diameter of the inhibition zone” value in test [7] and in [8] was “did not show any antifungal activity” each time. Further, the MIC in [2] was determined as 2500 µg/mL (≈ 4140 µM); in test [3] it was 9.75 µg/mL (≈ 16.2 µM); in test [4], 1250 µg/mL (≈ 2070 µM); in test [5], 310 µg/mL (≈ 514 µM).
